# Assay outcomes (PubChem BioAssay)
# This is a sample that favours compounds with a hit; in the whole collection about 1.4% have one here.
# FXIa inh 1536 = inhibitors of human coagulation factor XIa | P03951 | purified FXIa, Boc-Glu-Ala-Arg-AMC fluorogenic substrate | inhibition, % at 5 µM | 220,000 tested, 0.14% active | AID 798;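 active = inhibition of at least 40%; inactive = inhibition below 40%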;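 note: fluorescence of freed AMC excited at 355 nm; 0% = enzyme without compound and 100% = no enzyme blank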
# hK5 inh = blocks human kallikrein 5 protease activity | recombinant hK5, fluorogenic AMC substrate cleavage | inhibition, % at 5 µM | 210,000 tested, 0.59% active;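 active = inhibition of 40% or more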;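 note: 0% = enzyme controls without compound and 100% = no-enzyme blanks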
# Target sequence (Q9Y337 67-293 limits assumed): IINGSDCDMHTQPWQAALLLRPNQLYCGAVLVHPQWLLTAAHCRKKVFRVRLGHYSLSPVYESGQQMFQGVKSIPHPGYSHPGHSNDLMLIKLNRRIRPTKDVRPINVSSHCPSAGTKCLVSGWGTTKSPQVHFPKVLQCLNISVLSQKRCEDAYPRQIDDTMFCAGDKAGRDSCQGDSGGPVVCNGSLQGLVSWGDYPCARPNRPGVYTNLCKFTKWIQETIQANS
# Furin inh = inhibitors of human furin; P09958; purified furin, fluorogenic substrate cleavage; 220,000 tested, 0.061% active; AID 463115; inhibition, % at 20 µM or 30 µM; in the data active = inhibition above about 25%
# Thrombin inh = inhibitors of human thrombin | P00734 | 220,000 tested, 0.26% active | alpha-thrombin, Boc-VPR-AMC fluorogenic substrate cleavage | inhibition, % at 5 µM;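 active = inhibition at or above 40%; inactive = inhibition below 40%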;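 note: 0% = enzyme with no compound and 100% = wells without enzyme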
#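 Material: human alpha-thrombin enzyme / Medium: pH 7.5 Tris (50 mM) with NaCl 150 mM, Tween 20 0.05% / Compound: single-point dosing at 5 µM, 0.2% DMSO / Incubation: enzyme reaction carried out at room temperature / Detection: AMC fluorescence, 355/460 nm / Read-out basis: percent inhibition scaled between no-compound controls and no-enzyme blanks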
# FXIIa inh 1536 = blocks human coagulation factor XIIa protease activity. 220,000 tested, 0.3% active. inhibition, % at 5 µM. purified FXIIa, Boc-QGR-AMC fluorogenic substrate, 2 h. P00748; in the data active = inhibition above about 40%;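 note: 0% = enzyme with no compound and 100% = blank without enzyme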
# Calpain2 inh = inhibitors of pig calpain II; AID 1236; 220,000 tested, 0.37% active; purified calpain II, fluorogenic peptide substrate, 30 min; inhibition, % at 16 µM;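 active = inhibition above about 50%, limit read from the data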
# * = called active by the depositor; . = not tested or not shown.
SMILES,FXIa inh 1536,hK5 inh,Furin inh,Thrombin inh,FXIIa inh 1536,Calpain2 inh
NNC(=O)CN1C(=O)CN=C(c2ccccc2)c2cc(Br)ccc21,19,27,1,33,44*,6
CCN(CC)c1ccc(N=Cc2c(O)n(-c3ccc(Cl)cc3)c(=O)[nH]c2=O)cc1,6,3,-6,-1,18,-17
COc1ccc(N=Nc2c(O)[nH]c(=S)[nH]c2=O)cc1,4,2,-24,2,5,8
CC1CC(NC(=O)C2C3CCC(O3)C2C(=O)O)CC(C)(C)C1 (centres undefined),23,-5,-4,-4,46*,13
Oc1ccc(/C=N/NP(=S)(c2ccccc2)c2ccccc2)cc1,-4,-2,-3,-6,12,47
C=CCn1c(O)c(/C=N/N2CCCCC2)c(=O)[nH]c1=O,1,0,-11,-3,5,2
C=CCn1c(O)c(C(C)=NCCC2=CCCCC2)c(=O)[nH]c1=O,5,6,-23,1,13,10
COc1cc(/C=N/NP(=S)(c2ccccc2)c2ccccc2)ccc1O,2,-21,-10,-6,-3,53*
CN(C)C(Cc1ccccc1)C(=O)c1ccc(-c2ccccc2)cc1 (centres undefined),11,98*,-5,17,13,6
CCNc1cc(N2CCNCC2)ccc1[N+](=O)[O-],68*,28,10,34,28,18
O=C(Nc1cccc(C(F)(F)F)c1)c1cccn(Cc2ccc3c(c2)OC(F)(F)O3)c1=O,-2,-9,-10,-9,16,52*
COc1ccc(NC(=O)c2cc([N+](=O)[O-])ccc2N2CCNCC2)cc1,23,51*,0,5,29,19
CC1CCSP(=O)(Oc2ccccc2)O1 (centres undefined),11,3,-17,-2,8,11
Cn1nnc(CC[N+](C)(C)C)n1,56*,38,-11,43*,27,14
COc1ccc(OCC(=O)N2CCN(C/C=C/c3ccccc3)CC2)cc1,38,26,-10,82*,.,19
CN(C)C(=O)CSc1nnc([C@@H](N)Cc2ccccc2)o1,13,23,-16,61*,61*,4
Cc1ccccc1-n1c(O)c(C=Nc2ccc(N(C)C)cc2)c(=O)[nH]c1=O,-2,-17,27*,2,12,4
CCOP(=O)(OCC)c1cc(C)c(O)c(C(C)(C)C)c1,8,0,-15,-6,9,13
Cc1ccccc1NC(=O)CCl,1,-5,-23,50*,13,-12
CC(=O)N1CCN(c2ccc(N=Cc3c(O)n(-c4ccc(Cl)cc4)c(=O)[nH]c3=O)cc2)CC1,9,59*,-19,10,15,6
CSc1nc(N)c(N=Nc2ccc([As](=O)(O)O)cc2)c(=O)[nH]1,-10,7,27*,0,6,18
CCOc1ccc(-c2c(C)n(-c3ccc(OCC)cc3)c3[n+]2CCCCC3)cc1,51*,36,0,6,46*,20
C/C(=N\NC(N)=O)c1c(O)n(C)c(=O)n(C)c1=O,-2,3,-9,-1,7,-1
N=c1n(CCO)c2ccccc2n1Cc1ccccc1,14,30,-16,67*,17,3
O=C1CN=C(c2ccccc2)c2cc(Br)ccc2N1Cc1cc(=O)n2ccccc2n1,8,-20,-4,1,10,-16
SMILES,FXIa inh 1536,hK5 inh,Furin inh,Thrombin inh,FXIIa inh 1536,Calpain2 inh
CC(C)Oc1cc(-n2c(=S)[nH]c3ccccc3c2=O)c(Cl)cc1Cl,4,-54,-11,4,12,63*
CN(C)CP(=O)(Nc1ccccc1)N(C)C (centres undefined),5,67*,-14,27,19,6
CN(C)C(=O)Oc1ccc(OCc2nc3ccccc3[nH]2)cc1,4,-13,0,-3,5,-14
O=C(C1CCC(=O)N1C1CCCCC1)N1CCC2(CC1)OCCO2 (centres undefined),-4,2,-31,9,6,59*
OC1CCCCC1N1CCC(c2ccccc2)CC1 (centres undefined),2,-19,-16,-2,8,8
O=C(CNC1CCCCC1)N1CCC2(CC1)OCCO2,3,-9,-12,2,15,-9
N=C1SCC(=O)N1Cc1ccccc1,-7,-12,-14,-5,0,19
CN(CC1COc2ccccc2O1)c1nc(-c2cccnc2)nc2ccccc12 (centres undefined),11,53*,-14,17,10,8
CCCCn1c(O)c(C(C)=NCCCN(C)C)c(=O)[nH]c1=O,-2,-10,-9,-13,16,-6
O=C(C(=O)N1CCC2(CC1)OCCO2)c1c[nH]c2ccccc12,0,3,-18,-9,12,-16
Cc1cccc(C)c1OP(N)(=O)Oc1c(C)cccc1C,0,1,-22,-2,7,2
